Test results reported in ChEMBL document CHEMBL1124747, “Properties of the nucleic acid photoaffinity labeling agent 3-azidoamsacrine” (J Med Chem, 1990).

Assays:
[1] = Ability to block cleavage of […] site in NciI enzyme with the light activated test compound/DNA ratio 1(no. of sites=10); += light activation
In short: (§1)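 pBR322 plasmid mixed with drug at 0.015, 0.12 or 0.48 mM (drug:DNA 1:8, 1:1 or 4:1), equilibrated on ice 30 min in the dark in 5 mM potassium phosphate pH 5.5, then irradiated 1 h with a medium-pressure Hg lamp (<340 nm filtered); dark set kept as control. Digested overnight with 10× excess enzyme plus DTT; fragments resolved on 1.2% agarose in TBE.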

[2] = Relative toxicity against mammalian L5178Y cells at dose 0.005 mg/mL in light condition (expt-II); format: functional, Mus musculus
In short: (§2)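 L5178Y mouse cells in suspension, 3 × 10^6 cells/mL, were exposed for 20 h at 37 °C in a shaker at 150 rpm under 5% CO2, without an activating enzyme. Light arms were irradiated for 6.5 min with a medium-pressure Hg lamp filtered to remove light below 340 nm; dark arms were not. Toxicity was taken as the Coulter-counted density of treated cells versus solvent control.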

[3] = Ability to block cleavage of G/GNCC site in Restriction endonuclease Sau961 with the light activated test compound/DNA ratio 1:8(no. of sites=15); += light activation; in short: as §1
[4] = Mean value of mutation induction for L5178Y cells was evaluated at dose 0.005 mg/mL in dark-I condition (expt-I); format: functional, Mus musculus
In short: (§3)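 L5178Y suspension cells (3 × 10^6/mL, 5% CO2, 37 °C, shaking) exposed 20 h without activating enzyme; light arm irradiated 6.5 min (Hg lamp, <340 nm filtered). Cells washed, grown 24 h more and kept at 3 × 10^5/mL. Viability from 200 cells in soft agar; TFT (0.1 mg/mL) resistant colonies from 10^6 cells in triplicate dishes, counted at 10 days.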

[5] = Relative toxicity against mammalian L5178Y cells at dose 0.008 mg/mL in dark-2 condition (expt-I); format: functional, Mus musculus; settings: in the assay text read “0.008 µg/mL” for “0.008 mg/mL”; in short: as §2
[6] = Relative mutation induction for L5178Y cells was evaluated at dose 0.005 mg/mL in light condition (expt-II); format: functional, Mus musculus; in short: as §3
[7] = Induction frequency for L5178Y cells was evaluated at dose 0.005 mg/mL in light condition (expt-II); format: functional, Mus musculus; in short: as §3
[8] = Relative mutation induction for L5178Y cells was evaluated at dose 0.005 mg/mL in dark condition (expt-II); format: functional, Mus musculus; in short: as §3
[9] = Relative mutation induction for L5178Y cells was evaluated at dose 0.005 mg/mL in light-I condition (expt-I); format: functional, Mus musculus; in short: as §3
[10] = Relative mutation induction for L5178Y cells was evaluated at dose 0.005 mg/mL in dark-I condition (expt-I); format: functional, Mus musculus; in short: as §3
[11] = Mutation frequency for L5178Y cells was evaluated at dose 0.005 mg/mL in dark-I condition (expt-I); format: functional, Mus musculus; in short: as §3
[12] = Ability to block cleavage of […] site in NciI enzyme with the light activated test compound/DNA ratio 1:8(no. of sites=10); += light activation; in short: as §1
[13] = Ability to block cleavage of GG/CC site in HaeIII enzyme with the light activated test compound/DNA ratio 1:8(no. of sites=22); += light activation; in short: as §1
[14] = Ability to block cleavage of TTT/AAA site in DraI enzyme with the light activated test compound/DNA ratio 1:8(no. of sites=3); += light activation; in short: as §1
[15] = Ability to block cleavage of GCC/GGC site in NaeI enzyme with the light activated test compound/DNA ratio 1(no. of sites=4); += light activation; in short: as §1
[16] = Ability to block cleavage of AG/CT site in AluI enzyme with the light activated test compound, DNA ratio 1(no. of sites=16); += light activation; in short: as §1
[17] = Ability to block cleavage of C/CGG site in HpaII enzyme with the light activated test compound/DNA ratio 4(no. of sites=26); += light activation; in short: as §1
[18] = Induction frequency for L5178Y cells was evaluated at dose 0.008 mg/mL in dark-II condition (expt-I); format: functional, Mus musculus; in short: as §3
[19] = Ability to block cleavage of GG/CC site in HaeIII enzyme with the light activated test compound/DNA ratio 4(no. of sites=22); += light activation; in short: as §1
[20] = Induction frequency for L5178Y cells was evaluated at dose 0.005 mg/mL in dark-I condition (expt-I); format: functional, Mus musculus; in short: as §3
[21] = Ability to block cleavage of AG/CT site in AluI enzyme with the light activated test compound, DNA ratio 4(no. of sites=16); += light activation; in short: as §1
[22] = Ability to block cleavage of TTT/AAA site in DraI enzyme with the light activated test compound/DNA ratio 1(no. of sites=3); += light activation; in short: as §1
[23] = Induction frequency for L5178Y cells was evaluated at dose 0.005 mg/mL in light-I condition (expt-I); format: functional, Mus musculus; in short: as §3
[24] = Half-life was evaluated in water in the presence of light; format: ADME
[25] = Ability to block cleavage of C/CGG site in HpaII enzyme with the light activated test compound/DNA ratio 1(no. of sites=26); += light activation; in short: as §1
[26] = Ability to block cleavage of G/GNCC site in Restriction endonuclease Sau961 with the light activated test compound/DNA ratio 1(no. of sites=15); += light activation; in short: as §1
[27] = Mean value of mutation induction for L5178Y cells was evaluated at dose 0.005 mg/mL in light condition (expt-II); format: functional, Mus musculus; in short: as §3
[28] = Viability of L5178Y cells was evaluated at dose 0.008 mg/mL in light-II condition (expt-I); format: functional, Mus musculus
In short: (§4)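 L5178Y cells were exposed for 20 h at 3 × 10^6 cells/mL. Light arms then received 6.5 min of Hg-lamp irradiation filtered to remove light below 340 nm. Cells were washed twice in Fischer's medium, grown a further 24 h and held at 3 × 10^5 cells/mL. For viability, 200 cells were plated in soft-agar cloning medium in triplicate dishes, and colonies were counted by an automated counter after 10 days.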

[29] = Viability of L5178Y cells was evaluated at dose 0.005 mg/mL in light condition (expt-II); format: functional, Mus musculus; in short: as §4
[30] = Viability of L5178Y cells was evaluated at dose 0.005 mg/mL in light-I condition (expt-I); format: functional, Mus musculus; in short: as §4

## COc1cc(NS(C)(=O)=O)ccc1Nc1c2ccccc2nc2cc(N=[N+]=[N-])ccc12.Cl
[1]
  Blockage activity: Light activation
[2]
  Relative toxicity: 65
[3]
  Blockage activity: Light activation
[4]
  Mean value: 99.7
[5]
  Relative toxicity: 55
[6]
  Relative activity: 28
[7]
  Induced frequency: 411
[8]
  Relative activity: 124
[9]
  Relative activity: 30
[10]
  Relative activity: 53
[11]
  Mutation frequency: 427 10e6 F
[12]
  Blockage activity: Light activation
[13]
  Blockage activity: Light activation
[14]
  Blockage activity: Light activation
[15]
  Blockage activity: Light activation
[16]
  Blockage activity: Light activation
[17]
  Blockage activity: Light activation
[18]
  Induced frequency: 457
[19]
  Blockage activity: Light activation
[20]
  Induced frequency: 319
[21]
  Blockage activity: Light activation
[22]
  Blockage activity: Light activation
[23]
  Induced frequency: 280
[24]
  half-life: 2.02 min
[25]
  Blockage activity: Light activation
[26]
  Blockage activity: Light activation
[27]
  Mean value: 114.3
[28]
  Viability: 0
[29]
  Viability: 35.7
[30]
  Viability: 57
